In ChEMBL document CHEMBL1137855, “Synthesis and biological evaluation of taxinine analogues as orally active multidrug resistance reversal agents in cancer” (Bioorg Med Chem Lett, 2004):

How the values were obtained:
Assay type in all cases: functional, cell-based
[1] = biological target: ATP-dependent translocase ABCB1 (Homo sapiens, UniProt P08183); assay: TP_TRANSPORTER: drug resistance (vincristine) in MDR KB/V cells
In short: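 Fold reversal in KB/V cells from MTT vincristine IC50s measured with and without the reversing agent (5 or 10 μM). The ratio is defined as the vincristine IC50 […].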

[2] = tested on: KB 3-1; assay: inhibitory concentration against human MDR KB/V cell line in presence of compound verapamil at 10 uM
In short: (§1)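 Vincristine cytotoxicity in P-gp-overexpressing MDR KB/V cells, alone or with a reversing agent at the stated level (5 or 10 μM). MTT colorimetric assay in 96-well plates measured cell survival. IC50 is the vincristine concentration (nM) that inhibited cell growth by 50%.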

[3] = tested on: KB 3-1; assay: inhibitory concentration against human MDR KB/V cell line in presence of compound Taxinine at 10 uM; in short: as §1
[4] = tested on: KB 3-1; assay: inhibitory concentration against human MDR KB/V cell line in presence of compound 9 at 5 uM; in short: as §1
[5] = tested on: KB 3-1; assay: inhibitory concentration against human MDR KB/V cell line in presence of compound 9 at 10 uM; in short: as §1
[6] = tested on: KB 3-1; assay: inhibitory concentration against human MDR KB/V cell line in presence of compound 8 at 5 uM; in short: as §1
[7] = tested on: KB 3-1; assay: inhibitory concentration against human MDR KB/V cell line in presence of compound 8 at 10 uM; in short: as §1
[8] = tested on: KB 3-1; assay: inhibitory concentration against human MDR KB/V cell line in presence of compound 10 at 10 uM; in short: as §1
[9] = tested on: KB 3-1; assay: inhibitory concentration against human MDR KB/V cell line in presence of compound 10 at 5 uM; in short: as §1
[10] = tested on: KB 3-1; assay: inhibitory concentration against human MDR KB/V cell line; in short: as §1

ATP-dependent translocase ABCB1, sequence (P08183 whole entry): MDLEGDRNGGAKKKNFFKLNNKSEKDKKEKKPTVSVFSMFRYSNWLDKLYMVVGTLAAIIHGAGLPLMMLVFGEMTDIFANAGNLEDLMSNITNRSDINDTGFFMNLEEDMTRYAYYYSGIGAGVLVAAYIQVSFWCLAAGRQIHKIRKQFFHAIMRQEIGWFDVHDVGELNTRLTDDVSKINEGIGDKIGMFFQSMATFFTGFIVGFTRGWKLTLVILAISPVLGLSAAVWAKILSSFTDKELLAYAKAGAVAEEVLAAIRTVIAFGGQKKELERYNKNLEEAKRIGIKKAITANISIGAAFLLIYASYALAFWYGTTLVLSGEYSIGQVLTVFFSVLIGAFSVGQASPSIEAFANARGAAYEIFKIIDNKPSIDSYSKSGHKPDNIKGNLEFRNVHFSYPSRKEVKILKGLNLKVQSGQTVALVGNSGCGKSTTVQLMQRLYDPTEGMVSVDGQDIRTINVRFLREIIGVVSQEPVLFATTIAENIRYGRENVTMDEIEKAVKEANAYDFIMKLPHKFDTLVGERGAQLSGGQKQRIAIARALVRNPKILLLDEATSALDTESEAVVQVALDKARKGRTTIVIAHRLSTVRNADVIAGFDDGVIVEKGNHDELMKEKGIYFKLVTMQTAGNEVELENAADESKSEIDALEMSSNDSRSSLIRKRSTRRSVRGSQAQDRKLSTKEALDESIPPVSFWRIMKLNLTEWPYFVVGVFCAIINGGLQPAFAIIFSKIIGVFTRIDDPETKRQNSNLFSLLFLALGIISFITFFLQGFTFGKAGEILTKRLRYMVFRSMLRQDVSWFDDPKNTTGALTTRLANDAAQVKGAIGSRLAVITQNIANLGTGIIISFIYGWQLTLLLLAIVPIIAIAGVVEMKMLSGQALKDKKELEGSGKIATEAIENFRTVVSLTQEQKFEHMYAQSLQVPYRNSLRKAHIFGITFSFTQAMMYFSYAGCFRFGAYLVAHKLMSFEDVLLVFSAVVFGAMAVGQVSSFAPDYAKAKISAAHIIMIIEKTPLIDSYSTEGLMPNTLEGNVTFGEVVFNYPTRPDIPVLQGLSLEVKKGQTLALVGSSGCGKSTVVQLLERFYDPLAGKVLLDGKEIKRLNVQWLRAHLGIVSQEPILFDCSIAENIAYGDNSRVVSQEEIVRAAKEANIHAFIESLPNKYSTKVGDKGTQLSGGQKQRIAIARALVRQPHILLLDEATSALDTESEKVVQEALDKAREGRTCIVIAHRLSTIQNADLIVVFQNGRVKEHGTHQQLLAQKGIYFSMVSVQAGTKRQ

`C=C1[C@@H](OC(=O)CCc2ccccc2)CC[C@@]2(C)C[C@H](OC(C)=O)C3=C(C)C(=O)C[C@@H]([C@@H](OC(C)=O)[C@H]12)C3(C)C` was tested. Which Activity [1] did it give?
The Activity was “inhibitor [+]”.

With `CC[C@]1(O)CC2CN(CCc3c([nH]c4ccccc34)[C@@](C(=O)OC)(c3cc4c(cc3OC)N(C=O)C3C45CCN4CC=C[C@@](CC)(C(OC(C)=O)[C@]3(O)C(=O)OC)[C@H]45)C2)C1.COc1ccc(CCN(C)CCCC(C#N)(c2ccc(OC)c(OC)c2)C(C)C)cc1OC` (stereo not given in full) as the molecule, how does the IC50 [2] read?
The IC50 was 18.1 nM.

`C=C1C2[C@H](C(C)=O)[C@@H]3CCC(=O)C(C)=C([C@@H](C(C)=O)[C@H](C(C)=O)[C@]2(C)CC[C@@H]1OC(=O)/C=C/c1ccccc1)C3(C)C.CC[C@]1(O)CC2CN(CCc3c([nH]c4ccccc34)[C@@](C(=O)OC)(c3cc4c(cc3OC)N(C=O)C3C45CCN4CC=C[C@@](CC)(C(OC(C)=O)[C@]3(O)C(=O)OC)[C@H]45)C2)C1` (stereo not given in full) was tested. Which IC50 [3] did it give?
Its IC50 is 124 nM.

For `C=C1[C@@H](OC(=O)CCc2ccccc2)CC[C@@]2(C)C[C@H](OC(C)=O)C3=C(C)C(=O)C[C@@H]([C@@H](OC(C)=O)[C@H]12)C3(C)C.CC[C@]1(O)CC2CN(CCc3c([nH]c4ccccc34)[C@@](C(=O)OC)(c3cc4c(cc3OC)N(C=O)C3C45CCN4CC=C[C@@](CC)(C(OC(C)=O)[C@]3(O)C(=O)OC)[C@H]45)C2)C1` (stereo not given in full), which IC50 [4] is on record?
The IC50 was 19.4 nM.

What about the IC50 [5] of the same molecule?
Its IC50 is 2.8 nM.

With `C=C1[C@@H](OC(=O)Cc2ccccc2)CC[C@@]2(C)C[C@H](OC(C)=O)C3=C(C)C(=O)C[C@@H]([C@@H](OC(C)=O)[C@H]12)C3(C)C.CC[C@]1(O)CC2CN(CCc3c([nH]c4ccccc34)[C@@](C(=O)OC)(c3cc4c(cc3OC)N(C=O)C3C45CCN4CC=C[C@@](CC)(C(OC(C)=O)[C@]3(O)C(=O)OC)[C@H]45)C2)C1` (stereo not given in full) as the molecule, how does the IC50 [6] read?
Its IC50 is 218 nM.

What about the IC50 [7] of the same molecule?
Its IC50 is 7.3 nM.

What does the source list for `C=C1[C@@H](OC(=O)Cc2cc(OC)ccc2OC)CC[C@@]2(C)C[C@H](OC(C)=O)C3=C(C)C(=O)C[C@@H]([C@@H](OC(C)=O)[C@H]12)C3(C)C.CC[C@]1(O)CC2CN(CCc3c([nH]c4ccccc34)[C@@](C(=O)OC)(c3cc4c(cc3OC)N(C=O)C3C45CCN4CC=C[C@@](CC)(C(OC(C)=O)[C@]3(O)C(=O)OC)[C@H]45)C2)C1` (stereo not given in full)?
IC50 [8]: 8.93 nM; IC50 [9]: 325 nM

Which IC50 [10] does the source give for `CC[C@]1(O)C[C@H]2CN(CCc3c([nH]c4ccccc34)[C@@](C(=O)OC)(c3cc4c(cc3OC)N(C=O)[C@H]3[C@@](O)(C(=O)OC)[C@H](OC(C)=O)[C@]5(CC)C=CCN6CC[C@]43[C@@H]65)C2)C1` [VINCRISTINE] here?
The IC50 was 1230 nM.
